Experimental data collected from several papers.
Protocols differ between the studies behind these lines.
Target: Testis-specific serine/threonine-protein kinase 1 (TSSK1B, Homo sapiens, UniProt Q9BXA7)
One construct used (Q9BXA7 1-367): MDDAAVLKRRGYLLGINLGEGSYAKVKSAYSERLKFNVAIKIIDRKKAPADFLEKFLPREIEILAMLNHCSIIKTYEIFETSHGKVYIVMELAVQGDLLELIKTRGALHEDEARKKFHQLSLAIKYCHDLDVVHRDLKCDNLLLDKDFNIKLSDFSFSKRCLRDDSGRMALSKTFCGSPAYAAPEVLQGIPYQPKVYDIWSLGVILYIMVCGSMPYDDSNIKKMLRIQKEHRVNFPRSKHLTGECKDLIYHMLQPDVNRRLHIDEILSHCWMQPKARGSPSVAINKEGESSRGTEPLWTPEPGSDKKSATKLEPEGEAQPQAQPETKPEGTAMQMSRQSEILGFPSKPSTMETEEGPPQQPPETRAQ

SMILES	test	conditions	remaining binding [%]
CC1CCCN1c1nccc(-c2cnn3ncccc23)n1 (stereo not shown)	binding	1 µM	100
O=C(c1ccc(Nc2ncc(Cl)c(-c3cc4ccccc4s3)n2)cc1)N1CCC(N2CCCC2)CC1	binding, competition with immobilised ligand	1 µM	85
NS(=O)(=O)c1cc(NC(=O)Cc2ccccc2)ccc1Oc1cccc(Cl)c1	cell-free assay, competition with immobilised ligand	1 µM	100
O=C(NCCCN1CCOCC1)c1ccc(Nc2nccc(-c3cc4ccccc4s3)n2)cc1	binding, competition with immobilised ligand	1 µM	93
Cc1cnn2ncc(-c3ccnc(N(C)C)n3)c2c1	binding	1 µM	100
CNC(=O)Nc1ccc2c(c1)CC[C@@]21OC(=O)N(CC(=O)N(Cc2ccc(F)cc2)[C@@H](C)C(F)(F)F)C1=O	cell-free assay, competition with immobilised ligand	1 µM	84
Nc1ncc2c(n1)-c1c([nH]c3ccc(C#CC4CC4)cc13)CCCC2	binding, competition with immobilised ligand	1 µM	100
Cc1cnc(Nc2ccc(C(=O)N3CCC(N4CCCC4)CC3)cc2)nc1-c1cc2ccccc2s1	binding, competition with immobilised ligand	1 µM	85
CCC(=N\O)/C(C)=C/c1ccc(F)cc1	cell-free assay, competition with immobilised ligand	1 µM	82
N[C@H]1CCN(c2nccc(-c3cnn4ncccc34)n2)C1	binding	1 µM	100
COc1ccc2c(c1)O[C@@H](c1ccc(OC)c(OC)c1)C[C@H]2NC(=O)C1(c2ccc3c(c2)OC(F)(F)O3)CC1	cell-free assay, competition with immobilised ligand	1 µM	100
CN(C)c1nccc(-c2cnn3ncccc23)n1	binding	1 µM	100
N#Cc1ccccc1CSc1nnc2c(n1)[nH]c1ccccc12	binding, competition with immobilised ligand	10 µM	100
COc1cc(-c2cn(C3CCc4ccccc4N(CC(F)(F)F)C3=O)nn2)ccc1-n1ccc(C)n1 (stereo not shown)	cell-free assay, competition with immobilised ligand	1 µM	83
c1cnn2ncc(-c3ccnc(N4CCC45COC5)n3)c2c1	binding	1 µM	65
FC(F)(F)Oc1cccc(-c2cnc3ccc(-c4ccncc4)nn23)c1	binding, competition with immobilised ligand	5 µM	83
CN(C)c1nccc(-c2cnc3ncccn23)n1	binding	1 µM	100
COc1ccc2cc(OCC3(C(=O)O)CN(C(=O)c4ccc(F)cc4)C3)ccc2c1	cell-free assay, competition with immobilised ligand	1 µM	100
O=C(Nc1c[nH]nc1C(=O)NC1CCNCC1)c1cc(F)cc(F)c1	binding, competition with immobilised ligand	1 µM	100
C[C@@H]1CN(c2ccc3ncc(-c4ccc5[nH]nc(C6CC6)c5c4)n3n2)C[C@H](C)O1	binding, competition with immobilised ligand	0.5 µM	100
C=CC(=O)N1CCC(C(=O)NCC(=O)N2CCN(c3nc(-c4cnc(N)nc4C(F)F)nc(N4CCOCC4)n3)CC2)CC1	binding, competition with immobilised ligand	1 µM	95
O=C(NS(=O)(=O)c1ccc(NCC2CCOCC2)c([N+](=O)[O-])c1)c1ccc(N2CCN(Cc3ccc(C(F)(F)F)cc3-c3ccc(Cl)cc3)CC2)cc1Oc1cnc2[nH]ccc2c1	cell-free assay, competition with immobilised ligand	1 µM	100
C[C@H]1CCN(c2nccc(-c3cnn4ncccc34)n2)C1	binding	1 µM	98
CSc1cccnc1N1CCN(Cc2nc3ccccc3[nH]2)CC1	cell-free assay, competition with immobilised ligand	1 µM	100
CNC(=O)[C@@H]1CC[C@@H](n2c(-c3ccc4cnccc4c3)nc3ccc(C(=O)NCc4cccc(C(N)=O)c4)cc32)C1	binding, competition with immobilised ligand	1 µM	93
